In ChEMBL document CHEMBL1134785, “Synthesis and biological evaluation of prostaglandin-F alkylphosphinic acid derivatives as bone anabolic agents for the treatment of osteoporosis” (J Med Chem, 2001):

How the values were obtained:
[1] = Dissociation constant was determined; assay type: physicochemical
Prostacyclin receptor = Prostacyclin receptor (Homo sapiens, UniProt P43119); test: In vitro binding at prostanoid IP receptor using [3H]iloprost as radioligand
Method in brief: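 Receptors stably expressed in CHO cells, collected 4-5 days after seeding. Membranes made by lysis (Tris, EDTA, protease inhibitors) and 100000g pellet, then resuspended at 1 mg protein/mL in TME. Radioligands at 5 nM: [3H]PGE2 for EP2/EP3/EP4, [3H]Iloprost for IP, [3H]SQ-29548 for TP. Competition binding with filtration and counting.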

Rattus norvegicus [2] = test: Bone Volume /Tissue Volume (%)measured Histomorphometrically after a dose of 1000 ug/kg in proximal tibial metaphysis; assay type: functional; conditions: at 1000 µg/kg
Rattus norvegicus [3] = test: Bone Volume /Tissue Volume (%)measured using micro Computed Tomography(CT) after a dose of 10 ug/kg in Vertebral Bone; assay type: functional; conditions: at 10 µg/kg
Rattus norvegicus [4] = test: Mineralizing surface/bone surface(%) measured Histomorphometrically after a dose of 300 ug/kg in proximal tibial metaphysis; assay type: functional
Method in brief: (§1)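 Ovariectomized six-month-old rats, 6-8 per group, were dosed subcutaneously once daily at 0.01–3.0 mg/kg for 60 days, starting 60 days after surgery. Vehicle was acetate-buffered saline, methylcellulose and polyoxyethylenesorbitan monooleate. Labels were xylenol orange 90 mg/kg pretreatment and calcein 10 mg/kg at 14 and 4 days before necropsy. Histomorphometry covered the proximal tibial metaphysis, 1–4 mm distal to the growth plate–metaphyseal junction. ANOVA/LSD versus vehicle.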

Rattus norvegicus [5] = test: Bone formation rate/bone volume (%/year) bone measured histomorphometrically after a dose of 1000 ug/kg in proximal tibial metaphysis; assay type: functional; conditions: at 1000 µg/kg
Rattus norvegicus [6] = test: Bone formation rate/tissue volume (%/year) bone measured histomorphometrically after a dose of 300 ug/kg in proximal tibial metaphysis; assay type: functional; conditions: at 300 µg/kg
Rattus norvegicus [7] = test: Bone formation rate/tissue volume (%/year) bone measured histomorphometrically after a dose of 30 ug/kg in proximal tibial metaphysis; assay type: functional; conditions: at 30 µg/kg
Rattus norvegicus [8] = test: Directly measured thickness(um) using micro Computed Tomography(CT) after a dose of 30 ug/kg in Vertebral Bone; assay type: functional
Method in brief: (§2)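 Micro-CT of the fifth lumbar vertebra, measuring cancellous bone volume and architecture. Rats were 6 months old, OVX 60 days before treatment, then dosed daily for 60 days. Test-agent doses were 10–3000 µg/kg, given as a once-daily subcutaneous injection; 6 mg/kg/day was given to the positive-control group. Groups were compared with vehicle by ANOVA plus LSD test.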

Rattus norvegicus [9] = test: Directly measured thickness(um) using micro Computed Tomography(CT) after a dose of 3000 ug/kg in Vertebral Bone; assay type: functional; method in brief: as §2
Rattus norvegicus [10] = test: Endosteal eroded surface(%) measured Histomorphometrically after a dose of 10 ug/kg in tibial diaphysis; assay type: functional
Method in brief: (§3)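 Tibial histomorphometry in 6-month-old rats, OVX 60 days before treatment, then daily injection for 60 days. Vehicle was acetate-buffered saline with methylcellulose and polyoxyethylenesorbitan monooleate. Rats received xylenol orange 90 mg/kg before treatment and calcein 10 mg/kg at 14 and 4 days pre-sacrifice. Rats were killed by cardiac puncture under ketamine/xylazine. Groups were compared with vehicle by ANOVA plus LSD test.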

Rattus norvegicus [11] = test: Endosteal eroded surface(%) measured Histomorphometrically after a dose of 300 ug/kg in tibial diaphysis; assay type: functional; method in brief: as §3
Rattus norvegicus [12] = test: Endosteal eroded surface(%) measured Histomorphometrically after a dose of 3000 ug/kg in tibial diaphysis; assay type: functional; method in brief: as §3
Rattus norvegicus [13] = test: Endosteal mineralizing surface Histomorphometrically after a dose of 10 ug/kg in tibial diaphysis; assay type: functional
Method in brief: (§4)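 Six-month-old rats, bilaterally ovariectomized, 6-8 per group, on natural chow. After 60 days they received once-daily subcutaneous dosing for 60 days at 0.01–3.0 mg/kg. Vehicle was acetate-buffered saline with methylcellulose and polyoxyethylenesorbitan monooleate. Labels were xylenol orange 90 mg/kg before treatment and calcein 10 mg/kg 14 and 4 days before sacrifice. Tibial histomorphometry was read under fluorescent light, with ANOVA/LSD versus vehicle.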

Rattus norvegicus [14] = test: Endosteal mineralizing surface Histomorphometrically after a dose of 300 ug/kg in tibial diaphysis; assay type: functional; method in brief: as §4
Rattus norvegicus [15] = test: Marrow area (mm) measured Histomorphometrically after a dose of 100 ug/kg in tibial diaphysis; assay type: functional; method in brief: as §4
Rattus norvegicus [16] = test: Marrow area (mm) measured Histomorphometrically after a dose of 300 ug/kg in tibial diaphysis; assay type: functional; method in brief: as §4
Rattus norvegicus [17] = test: Periosteal mineral apposition rate ([…]) measured Histomorphometrically after a dose of 30 ug/kg in tibial diaphysis; assay type: functional; method in brief: as §4
Rattus norvegicus [18] = test: Periosteal mineralizing surface (%) measured Histomorphometrically after a dose of 300 ug/kg in tibial diaphysis; assay type: functional
Method in brief: (§5)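 Rats on natural chow (1.46% Ca) were bilaterally ovariectomized at 6 months and left untreated for 60 days. They then received once-daily subcutaneous doses for 60 days, with vehicle of acetate-buffered saline, methylcellulose and polysorbate. Xylenol orange (90 mg/kg) was given before treatment and calcein (10 mg/kg) 14 and 4 days before sacrifice. Tibiae were analysed by fluorescent histomorphometry, 6-8 rats/group, ANOVA/LSD vs vehicle.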

Rattus norvegicus [19] = test: Mineral apposition rate ([…])bone Histomorphometrically after a dose of 30 ug/kg in proximal tibial metaphysis; assay type: functional; method in brief: as §1
Rattus norvegicus [20] = test: Mineral apposition rate ([…])bone measured Histomorphometrically after a dose of 10 ug/kg in proximal tibial metaphysis; assay type: functional; method in brief: as §1
Rattus norvegicus [21] = test: Mineral apposition rate ([…])bone measured Histomorphometrically after a dose of 10 ug/kg in tibial diaphysis; assay type: functional; method in brief: as §4
Rattus norvegicus [22] = test: Mineral apposition rate ([…])bone measured Histomorphometrically after a dose of 100 ug/kg in proximal tibial metaphysis; assay type: functional; method in brief: as §1
Rattus norvegicus [23] = test: Trabecular no (mm)measured Histomorphometrically after a dose of 30 ug/kg in proximal tibial metaphysis; assay type: functional, Trabecula
Method in brief: (§6)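 Six-month-old rats were ovariectomized, and 60 days later daily subcutaneous dosing began for 60 days, with vehicle of acetate-buffered saline, methylcellulose and polysorbate. Xylenol orange (90 mg/kg) labelled bone pre-treatment and calcein (10 mg/kg) 14 and 4 days pre-sacrifice. Histomorphometry covered the proximal tibial metaphysis 1-4 mm distal to the growth plate-metaphyseal junction. Groups were 6-8 rats, compared by ANOVA/LSD vs vehicle.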

Rattus norvegicus [24] = test: Trabecular no (mm)measured Histomorphometrically after a dose of 300 ug/kg in proximal tibial metaphysis; assay type: functional, Trabecula; method in brief: as §6
Rattus norvegicus [25] = test: Trabecular thickness […] measured Histomorphometrically after a dose of 10 ug/kg in proximal tibial metaphysis; assay type: functional, Trabecula; method in brief: as §6
Rattus norvegicus [26] = test: Trabecular thickness […] measured Histomorphometrically after a dose of 100 ug/kg in proximal tibial metaphysis; assay type: functional, Trabecula; method in brief: as §6
Rattus norvegicus [27] = test: Trabecular thickness […] measured Histomorphometrically after a dose of 1000 ug/kg in proximal tibial metaphysis; assay type: functional, Trabecula; method in brief: as §6
Rattus norvegicus [28] = test: Periosteal mineral apposition rate ([…]) measured Histomorphometrically after a dose of 10 ug/kg in tibial diaphysis; assay type: functional; method in brief: as §4
Rattus norvegicus [29] = test: Tissue area (mm) measured Histomorphometrically after a dose of 300 ug/kg in tibial diaphysis; assay type: functional; method in brief: as §5
Rattus norvegicus [30] = test: Derived trabecular thickness (um) measured using micro Computed Tomography(CT) after a dose of 100 ug/kg in Vertebral Bone; assay type: functional, Trabecula; method in brief: as §2
Rattus norvegicus [31] = test: Trabecular no (mm)measured Histomorphometrically after a dose of 3000 ug/kg in proximal tibial metaphysis; assay type: functional, Trabecula; method in brief: as §6

Sequence of Prostacyclin receptor (P43119 whole entry): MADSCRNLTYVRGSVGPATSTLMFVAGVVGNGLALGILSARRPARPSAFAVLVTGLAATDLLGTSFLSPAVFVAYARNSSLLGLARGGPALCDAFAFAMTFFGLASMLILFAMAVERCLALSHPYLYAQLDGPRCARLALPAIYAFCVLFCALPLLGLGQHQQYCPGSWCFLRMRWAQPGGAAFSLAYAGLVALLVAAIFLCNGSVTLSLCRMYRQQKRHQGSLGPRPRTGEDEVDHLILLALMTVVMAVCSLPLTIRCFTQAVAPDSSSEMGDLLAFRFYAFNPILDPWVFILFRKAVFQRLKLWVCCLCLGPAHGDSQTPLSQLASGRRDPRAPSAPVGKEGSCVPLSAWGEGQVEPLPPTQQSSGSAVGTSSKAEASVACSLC

Structure (SMILES): CP(=O)(O)CCC/C=C\C[C@@H]1[C@@H](/C=C/[C@@H](O)COc2ccccc2)[C@H](O)C[C@@H]1O
- pKa [1]: 3.1
- IC50 (Prostacyclin receptor): > 10 µM
- Activity (Rattus norvegicus [2]): 9.43%
- Activity (Rattus norvegicus [3]): 31.04%
- Activity (Rattus norvegicus [4]): 23.57%
- Activity (Rattus norvegicus [5]): 251.82%
- Activity (Rattus norvegicus [6]): 18.03%
- Activity (Rattus norvegicus [7]): 17.55%
- Directly measured thickness (Rattus norvegicus [8]): 126 µm
- Directly measured thickness (Rattus norvegicus [9]): 134 µm
- Endosteal eroded surface (Rattus norvegicus [10]): 11.83%
- Endosteal eroded surface (Rattus norvegicus [11]): 1.32%
- Endosteal eroded surface (Rattus norvegicus [12]): 2.2%
- Endosteal mineralizing surface (Rattus norvegicus [13]): 46.62%
- Endosteal mineralizing surface (Rattus norvegicus [14]): 29.02%
- Marrow area (Rattus norvegicus [15]): 0.82 mm²
- Marrow area (Rattus norvegicus [16]): 0.89 mm
- Periosteal mineral apposition rate (Rattus norvegicus [17]): 0.31 µm/day
- Periosteal mineralizing surface (Rattus norvegicus [18]): 9.56%
- Mineral apposition rate (Rattus norvegicus [19]): 1.09 µm/day
- Mineral apposition rate (Rattus norvegicus [20]): 0.99 µm/day
- Mineral apposition rate (Rattus norvegicus [21]): 0.71 µm/day
- Mineral apposition rate (Rattus norvegicus [22]): 0.87 µm/day
- Trabecular no. (Rattus norvegicus [23]): 0.87 1/mm
- Trabecular no. (Rattus norvegicus [24]): 1.27 1/mm
- Trabecular thickness (Rattus norvegicus [25]): 35.7 µm
- Trabecular thickness (Rattus norvegicus [26]): 45.5 µm
- Trabecular thickness (Rattus norvegicus [27]): 56.7 µm
- Periosteal mineral apposition rate (Rattus norvegicus [28]): 0.49 µm day-1
- Tissue area (Rattus norvegicus [29]): 5.01 mm
- Derived trabecular thickness (Rattus norvegicus [30]): 78.7 µm
- Trabecular no. (Rattus norvegicus [31]): 1.51 1/mm
